The source of these data is ChEMBL document CHEMBL1671845, “Inhibitors of HCV NS5A: From Iminothiazolidinones to Symmetrical Stilbenes” (ACS Med Chem Lett, 2011).

The EC50 is the midpoint of the concentration-response curve. The term CC50 denotes the concentration that lowers cell viability or growth by half. Read a low CC50 as greater toxicity to the cells.

A value given as a limit tells only on which side of the number the result lay.

One data set concerns Hepatitis C virus. In words: Antiviral activity against HCV1b infected in human HuH7 cells assessed as inhibition of viral replication after 72 hrs by FRET assay. It is filed as functional, organism-based, Hepacivirus hominis. As to conditions: genotype 1b, Huh-7, 72 h. Summed up:
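Dual-replicon screen pairing an HCV genotype 1b replicon with a bovine viral diarrhea virus replicon, run in high-throughput mode. Results are reported as EC50.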
Take `C[C@H](NC(=O)OCc1ccccc1)C(=O)Nc1ccc(C2S/C(=N\c3cccc(F)c3)N(Cc3ccco3)C2=O)cc1` (stereo partly drawn): the EC50 worked out at 580 nM.

Take `O=C(Nc1ccc(C2S/C(=N\c3cccc(F)c3)N(Cc3ccco3)C2=O)cc1)OCc1ccccc1` (stereo not drawn): the EC50 is 150000 nM.

Regarding `O=C(COCc1ccccc1)Nc1ccc(C2S/C(=N\c3cccc(F)c3)N(Cc3ccco3)C2=O)cc1` (stereo not drawn), the EC50 was found to be 61000 nM.

As for `CC(OCc1ccccc1)C(=O)Nc1ccc(C2S/C(=N\c3cccc(F)c3)N(Cc3ccco3)C2=O)cc1` (stereo not drawn), the EC50 turned out to be 132000 nM.

As for `O=C(CCc1ccccc1)Nc1ccc(C2S/C(=N\c3cccc(F)c3)N(Cc3ccco3)C2=O)cc1` (stereo not drawn), the EC50 was determined as 75000 nM.

Take `COC(=O)CCCC(=O)Nc1ccc(C2S/C(=N\c3cccc(F)c3)N(Cc3ccco3)C2=O)cc1` (stereo not drawn): the EC50 amounted to 150000 nM.

Regarding `C[C@@H](NC(=O)OCc1ccccc1)C(=O)Nc1ccc(C2S/C(=N\c3cccc(F)c3)N(Cc3ccco3)C2=O)cc1` (stereo partly drawn), the EC50 came to 96000 nM.

On to `O=C(Nc1ccc(C2S/C(=N\c3cccc(F)c3)N(Cc3ccco3)C2=O)cc1)[C@@H]1CCCN1C(=O)OCc1ccccc1` (stereo partly drawn), for which the EC50 was determined as 110 nM.

As to `O=C(Nc1ccc(C2S/C(=N\c3cccc(F)c3)N(Cc3ccco3)C2=O)cc1)[C@H]1CCCN1C(=O)OCc1ccccc1` (stereo partly drawn), the EC50 was found to be 6500 nM.

Turning to `O=C(CNC(=O)OCc1ccccc1)Nc1ccc(C2S/C(=N\c3cccc(F)c3)N(Cc3ccco3)C2=O)cc1` (stereo not drawn), the EC50 was 5000 nM.

Consider `CC(C)(C)OC[C@H](NC(=O)OCc1ccccc1)C(=O)Nc1ccc(C2S/C(=N\c3cccc(F)c3)N(Cc3ccco3)C2=O)cc1` (stereo partly drawn), for which the EC50 is > 50000 nM.

Consider `CC[C@@H](C)[C@H](NC(=O)OCc1ccccc1)C(=O)Nc1ccc(C2S/C(=N\c3cccc(F)c3)N(Cc3ccco3)C2=O)cc1` (stereo partly drawn), for which the EC50 was determined as 6000 nM.

Regarding `O=C(N[C@@H](CSCc1ccccc1)C(=O)Nc1ccc(C2S/C(=N\c3cccc(F)c3)N(Cc3ccco3)C2=O)cc1)OCc1ccccc1` (stereo partly drawn), the EC50 was > 50000 nM.

As for `O=C(N[C@@H](Cc1ccccc1)C(=O)Nc1ccc(C2S/C(=N\c3cccc(F)c3)N(Cc3ccco3)C2=O)cc1)OCc1ccccc1` (stereo partly drawn), the EC50 is > 50000 nM.

Take `C[C@H](NC(=O)c1ccccc1)C(=O)Nc1ccc(C2S/C(=N\c3cccc(F)c3)N(Cc3ccco3)C2=O)cc1` (stereo partly drawn): the EC50 is 1900 nM.

Consider `O=C(Nc1ccc(C2S/C(=N\c3cccc(F)c3)N(Cc3ccco3)C2=O)cc1)[C@@H]1CCCN1C(=O)c1ccccc1` (stereo partly drawn), for which the 50% effective concentration (EC50) was found to be 7900 nM.

`C[C@H](NC(=O)Cc1ccccc1)C(=O)Nc1ccc(C2S/C(=N\c3cccc(F)c3)N(Cc3ccco3)C2=O)cc1` (stereo partly drawn): the EC50 turned out to be 6 nM.

For the compound `O=C(Nc1ccc(C2S/C(=N\c3cccc(F)c3)N(Cc3ccco3)C2=O)cc1)[C@@H]1CCCN1C(=O)Cc1ccccc1` (stereo partly drawn), the EC50 was determined as 23 nM.

Take `C[C@H](NC(=O)CCc1ccccc1)C(=O)Nc1ccc(C2S/C(=N\c3cccc(F)c3)N(Cc3ccco3)C2=O)cc1` (stereo partly drawn): the EC50 stood at 3100 nM.

Turning to `O=C(Nc1ccc(C2S/C(=N\c3cccc(F)c3)N(Cc3ccco3)C2=O)cc1)[C@@H]1CCCN1C(=O)CCc1ccccc1` (stereo partly drawn), the EC50 came to 5100 nM.

Consider `C[C@H](NC(=O)OCc1ccccc1)C(=O)Nc1ccc(C2S/C(=N\c3cccc(F)c3)N(CC3CCCO3)C2=O)cc1` (stereo partly drawn), for which the EC50 came to 650 nM.

For the compound `C[C@H](NC(=O)OCc1ccccc1)C(=O)Nc1ccc(C2S/C(=N\c3cccc(F)c3)N(Cc3cnccn3)C2=O)cc1` (stereo partly drawn), the EC50 amounted to 25 nM.

With `O=C(Nc1ccc(C2S/C(=N\c3cccc(F)c3)N(Cc3cnccn3)C2=O)cc1)[C@@H]1CCCN1C(=O)OCc1ccccc1` (stereo partly drawn), the EC50 was 38 nM.

As to `C[C@H](NC(=O)OCc1ccccc1)C(=O)Nc1ccc(C2S/C(=N\c3cccc(F)c3)N(Cc3ccccn3)C2=O)cc1` (stereo partly drawn), the EC50 was determined as 35 nM.

For `O=C(Nc1ccc(C2S/C(=N\c3cccc(F)c3)N(Cc3ccccn3)C2=O)cc1)[C@@H]1CCCN1C(=O)OCc1ccccc1` (stereo partly drawn), the EC50 was found to be 2 nM.

On to `C[C@H](NC(=O)OCc1ccccc1)C(=O)Nc1ccc(C2S/C(=N\c3cccc(F)c3)N(Cc3cccnc3)C2=O)cc1` (stereo partly drawn), for which the EC50 worked out at 26 nM.

With `C[C@H](NC(=O)OCc1ccccc1)C(=O)Nc1ccc(C2S/C(=N\c3cccc(F)c3)N(Cc3ccc(F)c(F)c3F)C2=O)cc1` (stereo partly drawn), the EC50 is 550 nM.

`O=C(Nc1ccc(C2S/C(=N\c3cccc(F)c3)N(Cc3ccc(F)c(F)c3F)C2=O)cc1)[C@@H]1CCCN1C(=O)OCc1ccccc1` (stereo partly drawn): the EC50 was 600 nM.

Turning to `C[C@H](NC(=O)OCc1ccccc1)C(=O)Nc1ccc(C2S/C(=N\c3ccc(C(F)(F)F)cc3)N(Cc3ccco3)C2=O)cc1` (stereo partly drawn), the EC50 was 2200 nM.

For the compound `O=C(Nc1ccc(C2S/C(=N\c3ccc(C(F)(F)F)cc3)N(Cc3ccco3)C2=O)cc1)[C@@H]1CCCN1C(=O)OCc1ccccc1` (stereo partly drawn), the EC50 stood at 980 nM.

Consider `C[C@H](NC(=O)OCc1ccccc1)C(=O)Nc1ccc(C2S/C(=N\c3ccc(C(F)(F)F)c(F)c3)N(Cc3ccco3)C2=O)cc1` (stereo partly drawn), for which the 50% effective concentration (EC50) stood at 2500 nM.

For `O=C(Nc1ccc(C2S/C(=N\c3ccc(C(F)(F)F)c(F)c3)N(Cc3ccco3)C2=O)cc1)[C@@H]1CCCN1C(=O)OCc1ccccc1` (stereo partly drawn), the EC50 worked out at 2200 nM.

As for `C[C@H](NC(=O)OCc1ccccc1)C(=O)Nc1ccc(C2S/C(=N\c3ccc(Cl)cc3)N(Cc3ccco3)C2=O)cc1` (stereo partly drawn), the EC50 was 510 nM.

As for `O=C(Nc1ccc(C2S/C(=N\c3ccc(Cl)cc3)N(Cc3ccco3)C2=O)cc1)[C@@H]1CCCN1C(=O)OCc1ccccc1` (stereo partly drawn), the EC50 worked out at 1170 nM.

In the case of `CCc1ccc(/N=C2\SC(c3ccc(NC(=O)[C@H](C)NC(=O)OCc4ccccc4)cc3)C(=O)N2Cc2ccco2)cc1` (stereo partly drawn), the EC50 came to 1500 nM.

With `CCc1ccc(/N=C2\SC(c3ccc(NC(=O)[C@@H]4CCCN4C(=O)OCc4ccccc4)cc3)C(=O)N2Cc2ccco2)cc1` (stereo partly drawn), the EC50 was determined as 1800 nM.

In the case of `C[C@H](NC(=O)OCc1ccccc1)C(=O)Nc1ccc(C2S/C(=N\c3ccc(C#N)cc3)N(Cc3ccco3)C2=O)cc1` (stereo partly drawn), the EC50 amounted to 37 nM.

Turning to `N#Cc1ccc(/N=C2\SC(c3ccc(NC(=O)[C@@H]4CCCN4C(=O)OCc4ccccc4)cc3)C(=O)N2Cc2ccco2)cc1` (stereo partly drawn), the EC50 came to 86 nM.

`C[C@H](NC(=O)OCc1ccccc1)C(=O)Nc1ccc(C2S/C(=N\c3cccc4c3OCCO4)N(Cc3ccco3)C2=O)cc1` (stereo partly drawn): the concentration for a half-maximal effect (EC50) is 10 nM.

Regarding `O=C(Nc1ccc(C2S/C(=N\c3cccc4c3OCCO4)N(Cc3ccco3)C2=O)cc1)[C@@H]1CCCN1C(=O)OCc1ccccc1` (stereo partly drawn), the EC50 stood at 9 nM.

As for `C[C@H](NC(=O)OCc1ccccc1)C(=O)Nc1ccc(C2S/C(=N\c3cccc4ncccc34)N(Cc3ccco3)C2=O)cc1` (stereo partly drawn), the EC50 was 20 nM.

As for `O=C(Nc1ccc(C2S/C(=N\c3cccc4ncccc34)N(Cc3ccco3)C2=O)cc1)[C@@H]1CCCN1C(=O)OCc1ccccc1` (stereo partly drawn), the EC50 was 10 nM.

Consider `C[C@H](NC(=O)OCc1ccccc1)C(=O)Nc1ccc(C2S/C(=N\c3ccc(N4CCOCC4)cc3)N(Cc3ccco3)C2=O)cc1` (stereo partly drawn), for which the EC50 was determined as 15 nM.

As to `O=C(Nc1ccc(C2S/C(=N\c3ccc(N4CCOCC4)cc3)N(Cc3ccco3)C2=O)cc1)[C@@H]1CCCN1C(=O)OCc1ccccc1` (stereo partly drawn), the EC50 worked out at 20 nM.

On to `O=C(Nc1ccc(/C=C/c2ccc(NC(=O)[C@@H]3CCCN3C(=O)Cc3ccccc3)cc2)cc1)[C@@H]1CCCN1C(=O)Cc1ccccc1`, for which the EC50 was found to be 0.086 nM.

For the compound `O=C(Nc1ccc(/C=C/c2ccc(NC(=O)[C@H]3CCCN3C(=O)Cc3ccccc3)cc2)cc1)[C@H]1CCCN1C(=O)Cc1ccccc1`, the EC50 is > 10000 nM.

As for `O=C(Nc1ccc(/C=C/c2ccc(NC(=O)[C@@H]3CCCN3C(=O)OCc3ccccc3)cc2)cc1)[C@@H]1CCCN1C(=O)OCc1ccccc1`, the EC50 is 10 nM.

Regarding `O=C(Nc1ccc(/C=C/c2ccc(NC(=O)[C@H]3CCCN3C(=O)OCc3ccccc3)cc2)cc1)[C@H]1CCCN1C(=O)OCc1ccccc1`, the EC50 was > 10000 nM.

Test system in another data set: not listed separately
Put plainly: Cytotoxicity against human HuH7 cells. It is filed as cell-based, Huh-7.
Conditions: not given
Take `C[C@H](NC(=O)OCc1ccccc1)C(=O)Nc1ccc(C2S/C(=N\c3cccc(F)c3)N(Cc3ccco3)C2=O)cc1` (stereo partly drawn): the CC50 is > 100000 nM.

Test system in the next data set: not listed separately
Put plainly: Chemical stability of the compound in DMSO assessed as conversion of (2S)-1-(4-(3-(3-fluorophenyl)-1-(furan-2-ylmethyl)-4-hydroxy-5-oxo-2-thioxoimidazolidin- 4-yl)phenylamino)-1-oxopropan-2-ylcarbamate after 18 hrs by HPLC analysis. It is filed as physicochemical.
Conditions: not given
In the case of `C[C@H](NC(=O)OCc1ccccc1)C(=O)Nc1ccc(C2S/C(=N\c3cccc(F)c3)N(Cc3ccco3)C2=O)cc1` (stereo partly drawn), the Stability result is reported as “Unstable”.

Turning to `C[C@H](NC(=O)Cc1ccccc1)C(=O)Nc1ccc(C2S/C(=N\c3cccc(F)c3)N(Cc3ccco3)C2=O)cc1` (stereo partly drawn), the Stability result is given as “Unstable”.

Test system in another data set: not listed separately
In words: Chemical stability of the compound in DMSO assessed as conversion of (2S)-N-(4-(3-(3-Fluorophenyl)-1-(furan-2-ylmethyl)-4-hydroxy-5-oxo-2- thioxoimidazolidin-4-yl)phenyl)-2-(2-phenylacetamido)propanamide by HPLC analysis. It is filed as physicochemical.
Conditions: not given
`C[C@H](NC(=O)OCc1ccccc1)C(=O)Nc1ccc(C2S/C(=N\c3cccc(F)c3)N(Cc3ccco3)C2=O)cc1` (stereo partly drawn): the Stability entry was “Unstable”.

`C[C@H](NC(=O)Cc1ccccc1)C(=O)Nc1ccc(C2S/C(=N\c3cccc(F)c3)N(Cc3ccco3)C2=O)cc1` (stereo partly drawn): the Stability result is given as “Unstable”.
